Data published in ChEMBL document CHEMBL1148376, “Synthesis, monoamine transporter binding properties, and behavioral pharmacology of a series of 3beta-(substituted phenyl)-2beta-(3'-substituted isoxazol-5-yl)tropanes” (J Med Chem, 2004).

How the values were obtained:
[1] = molecular target: T1, Sodium-dependent serotonin transporter (Rattus norvegicus, UniProt P31652); assay: Binding affinity towards serotonin transporter 5-HTT was determined using [3H]paroxetine radioligand.
How it was run: (§1)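 Competition binding at the 5-HTT with 0.2 nM [3H]paroxetine (final concentration). Other procedures follow earlier published methods.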

[2] = molecular target: Sodium-dependent dopamine transporter (Rattus norvegicus, UniProt P23977); assay: Inhibitory concentration required to inhibit dopamine transporter DAT was determined by using [3H]WIN-35428 radioligand
Sequence of Sodium-dependent dopamine transporter (P23977 whole entry): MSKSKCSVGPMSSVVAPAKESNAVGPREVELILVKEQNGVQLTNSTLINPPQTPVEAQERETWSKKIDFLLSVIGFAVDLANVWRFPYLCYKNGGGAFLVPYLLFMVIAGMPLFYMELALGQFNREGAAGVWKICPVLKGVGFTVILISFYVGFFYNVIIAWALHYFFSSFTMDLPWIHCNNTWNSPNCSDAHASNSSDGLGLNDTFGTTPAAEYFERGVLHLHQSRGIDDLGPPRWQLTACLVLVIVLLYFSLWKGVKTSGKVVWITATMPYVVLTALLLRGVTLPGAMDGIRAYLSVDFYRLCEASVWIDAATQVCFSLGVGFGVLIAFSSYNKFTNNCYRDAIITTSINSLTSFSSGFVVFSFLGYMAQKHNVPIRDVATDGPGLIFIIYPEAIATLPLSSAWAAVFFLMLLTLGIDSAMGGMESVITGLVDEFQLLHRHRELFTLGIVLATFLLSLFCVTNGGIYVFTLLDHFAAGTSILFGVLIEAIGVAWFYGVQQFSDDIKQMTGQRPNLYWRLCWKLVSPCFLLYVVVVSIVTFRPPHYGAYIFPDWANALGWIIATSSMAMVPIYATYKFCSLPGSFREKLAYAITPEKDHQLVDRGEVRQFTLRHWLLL
How it was run: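 Competition binding at the DAT with 0.5 nM [3H]WIN35,428 (final concentration). Other procedures follow earlier published methods.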

Rattus norvegicus [3] = assay: Drug discrimination effect of compound in rats, expressed as percent of rats choosing the cocaine lever at dose 0.3 mg/kg (ip); format: functional
Rattus norvegicus [4] = assay: Effective dose for drug discrimination effect in rat (ip); format: functional
How it was run: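 Cocaine-trained rat drug discrimination, FR10, 10-min sessions. Compound in 0.5% methyl cellulose given ip 15 min before session, usually to 7-8 rats per dose. Doses were raised from ≤20% to ≥80% cocaine-lever choice, capped at 30 mg/kg, >50% loss of pressing, or side effects.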

[5] = molecular target: T1, Sodium-dependent serotonin transporter; assay: Inhibitory concentration required to inhibit serotonin transporter 5-HTT was determined by using [3H]paroxetine radioligand; how it was run: as §1
Mus musculus [6] = species: Mus musculus; assay: Hour 1 ratio to cocaine was determined for locomotor activity in mice; format: functional
[7] = molecular target: T2, Norepinephrine transporter (Rattus norvegicus, UniProt Q9WTR4); assay: Inhibition of norepinephrine transporter (NET) determined using [3H]nisoxetine radioligand.
T2 sequence (Q9WTR4 whole entry): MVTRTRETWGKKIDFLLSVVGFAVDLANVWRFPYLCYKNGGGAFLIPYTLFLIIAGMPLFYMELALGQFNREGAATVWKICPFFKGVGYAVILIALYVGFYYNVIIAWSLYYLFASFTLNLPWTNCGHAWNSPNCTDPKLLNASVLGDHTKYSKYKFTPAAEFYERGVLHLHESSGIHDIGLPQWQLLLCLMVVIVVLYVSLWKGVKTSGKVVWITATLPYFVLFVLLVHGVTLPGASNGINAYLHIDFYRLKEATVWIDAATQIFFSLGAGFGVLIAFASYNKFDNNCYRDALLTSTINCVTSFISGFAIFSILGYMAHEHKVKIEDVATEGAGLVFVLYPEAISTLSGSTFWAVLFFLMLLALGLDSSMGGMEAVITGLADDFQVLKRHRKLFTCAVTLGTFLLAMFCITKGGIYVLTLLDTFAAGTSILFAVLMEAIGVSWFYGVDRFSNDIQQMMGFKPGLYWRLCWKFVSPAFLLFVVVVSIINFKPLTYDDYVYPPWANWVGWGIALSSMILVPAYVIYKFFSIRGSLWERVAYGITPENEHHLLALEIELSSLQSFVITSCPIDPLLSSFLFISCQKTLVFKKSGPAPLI
How it was run: (§2)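 Competition binding at the NET with 0.5 nM [3H]nisoxetine (final concentration). Other procedures follow earlier published methods.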

Mus musculus [8] = assay: Percent change locomotor activity in mice at 1 mg/kg i.p. in 3 h.; format: functional; conditions: route intraperitoneal
How it was run: (§3)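 Mice habituated 1/2 h to photocell activity chambers, then injected ip with compound homogenized in 0.5% methyl cellulose (10 mL/kg); vehicle controls; N = 5 or 6 per dose. Photobeam interruptions recorded in 10-min bins for 4 h, grouped into 1-h bins; one-way ANOVA with Newman-Keuls post hoc test (p < 0.05).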

Mus musculus [9] = assay: Percent change from vehicle in locomotor activity in mice at 0.1 mg/kg (ip) in 3 h; format: functional
Mus musculus [10] = assay: Percent change from vehicle in locomotor activity in mice at 0.1 mg/kg (ip) in 2 h; format: functional
Mus musculus [11] = species: Mus musculus; assay: Effective dose for locomotor activity in mice in the peak hour.; format: functional
Mus musculus [12] = assay: Percent change from vehicle in locomotor activity in mice at 0.3 mg/kg (ip) in 4 h; format: functional
Mus musculus [13] = assay: Percent change from vehicle in locomotor activity in mice at 0.3 mg/kg (ip) in 2 h; format: functional
Mus musculus [14] = assay: Percent change in locomotor activity in mice at 1 mg/kg i.p. in 1 h.; format: functional; conditions: route intraperitoneal
Mus musculus [15] = assay: Percent change in locomotor activity in mice at 1 mg/kg i.p. in 4 h.; format: functional; conditions: route intraperitoneal; how it was run: as §3
Mus musculus [16] = assay: Percent change in locomotor activity in mice at 1 mg/kg i.p. in 2 h.; format: functional; conditions: route intraperitoneal; how it was run: as §3
Mus musculus [17] = assay: Percent change from vehicle in locomotor activity in mice at 0.1 mg/kg (ip) in 4 h; format: functional
Rattus norvegicus [18] = assay: Drug discrimination effect of compound in rats, expressed as percent of rats choosing the cocaine lever at dose 1 mg/kg (ip); format: functional
Mus musculus [19] = assay: Percent change from vehicle in locomotor activity in mice at 0.3 mg/kg (ip) in 3 h; format: functional
Mus musculus [20] = assay: Percent change from vehicle in locomotor activity in mice at 0.1 mg/kg (ip) in 1 h; format: functional
[21] = molecular target: T2, Norepinephrine transporter; assay: Binding affinity towards norepinephrine transporter was determined using [3H]nisoxetine radioligand.; how it was run: as §2
Mus musculus [22] = assay: Percent change from vehicle in locomotor activity in mice at 0.3 mg/kg (ip) in 1 h; format: functional
Rattus norvegicus [23] = assay: Drug discrimination effect of compound in rats, expressed as percent of rats choosing the cocaine lever at dose 0.56 mg/kg (ip); format: functional
Rattus norvegicus [24] = assay: Drug discrimination effect of compound in rats, expressed as percent of rats choosing the cocaine lever at dose 0.1 mg/kg (ip); format: functional
Rattus norvegicus [25] = assay: Drug discrimination effect of compound in rats, expressed as percent of rats choosing the cocaine lever at dose 0.17 mg/kg (ip); format: functional
Mus musculus [26] = assay: Percent change in locomotor activity in mice at 3 mg/kg i.p. in 2 h.; format: functional; conditions: route intraperitoneal; how it was run: as §3
Mus musculus [27] = assay: Percent change in locomotor activity in mice at 3 mg/kg i.p. in 1 h.; format: functional; conditions: route intraperitoneal; how it was run: as §3
Mus musculus [28] = assay: Percent change in locomotor activity in mice at 3 mg/kg i.p. in 3 h.; format: functional; conditions: route intraperitoneal; how it was run: as §3
Mus musculus [29] = assay: Percent change in locomotor activity in mice at 3 mg/kg i.p. in 4 h.; format: functional; conditions: route intraperitoneal; how it was run: as §3
Mus musculus [30] = assay: Percent change from vehicle in locomotor activity in mice at 10 mg/kg (ip) in 1 h; format: functional
Mus musculus [31] = assay: Percent change from vehicle in locomotor activity in mice at 30 mg/kg (ip) in 4 h; format: functional
Mus musculus [32] = assay: Percent change from vehicle in locomotor activity in mice at 10 mg/kg (ip) in 2 h; format: functional
Mus musculus [33] = assay: Percent change from vehicle in locomotor activity in mice at 30 mg/kg (ip) in 1 h; format: functional
Mus musculus [34] = assay: Percent change from vehicle in locomotor activity in mice at 30 mg/kg (ip) in 3 h; format: functional
Mus musculus [35] = assay: Percent change from vehicle in locomotor activity in mice at 10 mg/kg (ip) in 4 h; format: functional
Rattus norvegicus [36] = assay: Drug discrimination effect of compound in rats, expressed as percent of rats choosing the cocaine lever at dose 30 mg/kg (ip); format: functional
Rattus norvegicus [37] = assay: Drug discrimination effect of compound in rats, expressed as percent of rats choosing the cocaine lever at dose 17 mg/kg (ip); format: functional
Rattus norvegicus [38] = assay: Drug discrimination effect of compound in rats, expressed as percent of rats choosing the cocaine lever at dose 5.6 mg/kg (ip); format: functional
Mus musculus [39] = assay: Percent change from vehicle in locomotor activity in mice at 30 mg/kg (ip) in 2 h; format: functional
Mus musculus [40] = assay: Percent change from vehicle in locomotor activity in mice at 10 mg/kg (ip) in 3 h; format: functional

T1 sequence (P31652 whole entry): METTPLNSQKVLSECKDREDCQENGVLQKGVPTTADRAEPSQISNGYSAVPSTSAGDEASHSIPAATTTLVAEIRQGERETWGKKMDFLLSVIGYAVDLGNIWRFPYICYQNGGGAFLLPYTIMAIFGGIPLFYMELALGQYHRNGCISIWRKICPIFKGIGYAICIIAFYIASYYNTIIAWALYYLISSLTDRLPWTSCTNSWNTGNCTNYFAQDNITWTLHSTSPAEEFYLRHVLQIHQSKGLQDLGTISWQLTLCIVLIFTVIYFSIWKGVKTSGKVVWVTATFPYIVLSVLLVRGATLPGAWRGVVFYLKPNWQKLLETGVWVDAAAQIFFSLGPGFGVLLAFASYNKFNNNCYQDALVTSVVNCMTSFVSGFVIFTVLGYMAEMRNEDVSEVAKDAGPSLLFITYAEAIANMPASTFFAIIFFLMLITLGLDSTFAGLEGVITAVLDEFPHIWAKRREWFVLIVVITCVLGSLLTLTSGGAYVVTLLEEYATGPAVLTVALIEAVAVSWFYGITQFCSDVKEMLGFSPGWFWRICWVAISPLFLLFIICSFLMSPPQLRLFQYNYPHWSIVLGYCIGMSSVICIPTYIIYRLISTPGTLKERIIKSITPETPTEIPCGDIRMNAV

| Compound | Ki [1] [nM] | IC50 [2] [nM] | Drug discrimination effect (Rattus norvegicus [3]) [%] | ED50 (Rattus norvegicus [4]) [mg/kg] | IC50 [5] [nM] | Ratio (Mus musculus [6]) | IC50 [7] [nM] | Change (Mus musculus [8]) [%] | Change (Mus musculus [9]) [%] | Change (Mus musculus [10]) [%] | ED50 (Mus musculus [11]) [mg/kg] | Change (Mus musculus [12]) [%] | Change (Mus musculus [13]) [%] | Change (Mus musculus [14]) [%] | Change (Mus musculus [15]) [%] | Change (Mus musculus [16]) [%] | Change (Mus musculus [17]) [%] | Change (Mus musculus [19]) [%] | Ki [21] [nM] | Change (Mus musculus [22]) [%] | other results |
| --- | --- | --- | --- | --- | --- | --- | --- | --- | --- | --- | --- | --- | --- | --- | --- | --- | --- | --- | --- | --- | --- |
| CCc1cc(C2C(c3ccc(Cl)cc3)CC3CCC2N3C)on1 (centres undefined) | 281 | 0.5 | 0 | 0.48 | 3090 | 2.1 | 120 | 1708 | 184 | 224 | 0.4 | 208 | 505 | 954 | 778 | 1900 | 103 | 224 | 72 | 284 | Drug discrimination effect (Rattus norvegicus [18]): 71%; Change (Mus musculus [20]): 82%; Drug discrimination effect (Rattus norvegicus [23]): 75% |
| Cc1cc(C2C(c3ccc(Cl)cc3)CC3CCC2N3C)on1 (centres undefined) | 52 | 0.59 | 88 | 0.21 | 572 | 1.2 | 181 | 926 | 38 | 92 | 0.2 | 392 | 526 | 543 | 981 | 434 | -23 | 735 | 109 | 354 | Drug discrimination effect (Rattus norvegicus [24]): 0%; Change (Mus musculus [20]): 48%; Drug discrimination effect (Rattus norvegicus [25]): 25% |
| CN1C2CCC1C(c1ccno1)C(c1ccc(Cl)cc1)C2 (centres undefined) | 8.2 | 0.77 | 63 | 0.41 | 91 | 1.1 | 87 | 345 | – | – | 1.2 | -20 | 86 | 186 | 182 | 284 | – | 70 | 52 | 57 | Change (Mus musculus [26]): 137%; Drug discrimination effect (Rattus norvegicus [24]): 13%; Drug discrimination effect (Rattus norvegicus [18]): 100%; Change (Mus musculus [27]): 486%; Drug discrimination effect (Rattus norvegicus [25]): 29%; Change (Mus musculus [28]): -40%; Drug discrimination effect (Rattus norvegicus [23]): 25%; Change (Mus musculus [29]): -71% |
| COc1ccc(-c2cc(C3C(c4ccc(C)cc4)CC4CCC3N4C)on2)cc1 (centres undefined) | 366 | 3.93 | – | 11 | 4030 | 0.6 | 756 | – | – | – | 12.8 | – | – | – | – | – | – | – | 455 | – | Change (Mus musculus [26]): 32%; Change (Mus musculus [30]): 187%; Change (Mus musculus [31]): 483%; Change (Mus musculus [32]): 115%; Change (Mus musculus [33]): 290%; Change (Mus musculus [34]): 430%; Change (Mus musculus [35]): 34%; Drug discrimination effect (Rattus norvegicus [36]): 83%; Drug discrimination effect (Rattus norvegicus [37]): 43%; Drug discrimination effect (Rattus norvegicus [38]): 0%; Change (Mus musculus [39]): 235%; Change (Mus musculus [27]): 73%; Change (Mus musculus [40]): 65%; Change (Mus musculus [28]): 27%; Change (Mus musculus [29]): 30% |
